Data taken from ChEMBL document CHEMBL3120154, “2-[N-Alkyl(R-phenyl)-aminomethyl]-3-phenyl-7-trifluoromethylquinoxalines as anticancer agents inhibitors of folate enzymes” (Eur J Med Chem, 2014).

Columns and labels:
Dihydrofolate reductase = molecular target: T1, Dihydrofolate reductase (Homo sapiens, UniProt P00374); assay: Competitive inhibition of human dihydrofolate reductase by spectrophotometry
T1 sequence (P00374 whole entry): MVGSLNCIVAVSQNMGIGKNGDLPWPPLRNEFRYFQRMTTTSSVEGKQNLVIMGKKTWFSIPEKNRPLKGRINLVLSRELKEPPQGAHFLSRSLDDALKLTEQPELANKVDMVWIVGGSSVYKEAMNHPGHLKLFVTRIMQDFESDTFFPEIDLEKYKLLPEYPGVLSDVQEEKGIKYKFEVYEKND

LOX IMVI = assay: Cytotoxicity against human LOXIMVI cells at 10^-4 M after 48 hrs by SRB assay; format: functional; conditions: read-out: GI
Outline: (§1)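 Run in the NCI 60-cell-line screen after a three-line prescreen. Cells got a 48 h drug exposure; viability/growth was estimated with the sulforhodamine B protein assay. Growth inhibition (I%) was recorded at 100, 10, 1, 0.1 and 0.01 micromolar. Percent growth is relative to untreated control cells, and negative values indicate cell kill.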

SNB-75 = assay: Cytotoxicity against human SNB75 cells at 10^-4 M after 48 hrs by SRB assay; format: functional; conditions: SNB-75, 48 h, read-out: GI
Outline: (§2)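 Second-stage screen in the 60-cell-line human tumor panel at NCI, over a 5-log range (100, 10, 1, 0.1, 0.01 micromolar). Cells were exposed to drug for 48 h and growth was estimated with a sulforhodamine B protein stain. The value is percent growth inhibition at each concentration.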

SNB-19 = assay: Cytotoxicity against human SNB19 cells at 10^-4 M after 48 hrs by SRB assay; format: functional; conditions: SNB-19, 48 h, read-out: GI; outline: as §2
SF-268 [1] = assay: Cytotoxicity against human SF268 cells at 10^-4 M after 48 hrs by SRB assay; format: functional; conditions: SF-268, 48 h, read-out: GI; outline: as §2
HCT-116 = assay: Cytotoxicity against human HCT116 cells at 10^-4 M after 48 hrs by SRB assay; format: functional; conditions: HCT-116, 48 h, read-out: GI
Outline: (§3)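 Run by NCI on its 60-line human tumor cell panel, after a three-cell-line prescreen. Cells were exposed to drug for 48 h over a 5-log range: 100, 10, 1, 0.1 and 0.01 micromolar. Growth was estimated by sulforhodamine B (SRB) protein staining. Percent growth inhibition (I%) was recorded at each concentration relative to untreated control cells.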

HCC 2998 = assay: Cytotoxicity against human HCC2998 cells at 10^-4 M after 48 hrs by SRB assay; format: functional; conditions: HCC 2998, 48 h, read-out: GI; outline: as §3
NCI-H522 = assay: Cytotoxicity against human NCI-H522 cells at 10^-4 M after 48 hrs by SRB assay; format: functional; conditions: NCI-H522, 48 h, read-out: GI; outline: as §1
COLO 205 = assay: Cytotoxicity against human COLO205 cells at 10^-4 M after 48 hrs by SRB assay; format: functional; conditions: COLO 205, 48 h, read-out: GI; outline: as §3
NCI-H23 = assay: Cytotoxicity against human NCI-H23 cells at 10^-4 M after 48 hrs by SRB assay; format: functional; conditions: NCI-H23, 48 h, read-out: GI; outline: as §1
NCI-H226 = assay: Cytotoxicity against human NCI-H226 cells at 10^-4 M after 48 hrs by SRB assay; format: functional; conditions: NCI-H226, 48 h, read-out: GI; outline: as §1
HOP-62 = assay: Cytotoxicity against human HOP62 cells at 10^-4 M after 48 hrs by SRB assay; format: functional; conditions: HOP-62, 48 h, read-out: GI; outline: as §3
[2] = Cytotoxicity against human EKVX cells at 10^-4 M after 48 hrs by SRB assay; format: functional; conditions: read-out: GI; outline: as §3
A549 = assay: Cytotoxicity against human A549 cells at 10^-4 M after 48 hrs by SRB assay; format: functional; conditions: A549, 48 h, read-out: GI; outline: as §3
K562 = assay: Cytotoxicity against human K562 cells at 10^-4 M after 48 hrs by SRB assay; format: functional; conditions: K562, 48 h, read-out: GI; outline: as §1
CCRF-CEM = assay: Cytotoxicity against human CCRF-CEM cells at 10^-4 M after 48 hrs by SRB assay; format: functional; conditions: read-out: GI; outline: as §3
SF-268 [3] = assay: Cytotoxicity against human SF268 cells assessed as cell growth at 10^-4 M after 48 hrs by alamar blue assay relative to untreated control; format: functional; conditions: SF-268, 48 h, read-out: Activity
Outline: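 Three-cell-line prescreen at NCI. Each line was seeded and pre-incubated, then given a single concentration (10^-4 or 10^-5 M) and incubated for 48 h. The end-point was alamar blue. The value is percent growth of treated cells versus untreated control cells, with negative numbers indicating cell kill.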

T47D = assay: Cytotoxicity against human T47D cells at 10^-4 M after 48 hrs by SRB assay; format: functional; conditions: read-out: GI; outline: as §2
[4] = Cytotoxicity against human Hs578T cells at 10^-4 M after 48 hrs by SRB assay; format: functional; conditions: Hs-578T, read-out: GI; outline: as §3
NCI/ADR-RES = assay: Cytotoxicity against human NCI/ADR-RES cells at 10^-4 M after 48 hrs by SRB assay; format: functional; conditions: read-out: GI; outline: as §1
MCF7 [5] = assay: Cytotoxicity against human MCF7 cells at 10^-4 M after 48 hrs by SRB assay; format: functional; conditions: MCF7, 48 h, read-out: GI; outline: as §1
DU-145 = assay: Cytotoxicity against human DU145 cells at 10^-4 M after 48 hrs by SRB assay; format: functional; conditions: DU-145, 48 h, read-out: GI; outline: as §3
[6] = Cytotoxicity against human UO31 cells at 10^-4 M after 48 hrs by SRB assay; format: functional; conditions: UO-31, 48 h, read-out: GI; outline: as §2
SN12C = assay: Cytotoxicity against human SN12C cells at 10^-4 M after 48 hrs by SRB assay; format: functional; conditions: read-out: GI; outline: as §2
A498 = assay: Cytotoxicity against human A498 cells at 10^-4 M after 48 hrs by SRB assay; format: functional; conditions: A498, 48 h, read-out: GI; outline: as §3
[7] = Cytotoxicity against human OVCAR4 cells at 10^-4 M after 48 hrs by SRB assay; format: functional; conditions: OVCAR-4, 48 h, read-out: GI; outline: as §2
UACC-62 = assay: Cytotoxicity against human UACC62 cells at 10^-4 M after 48 hrs by SRB assay; format: functional; conditions: UACC-62, 48 h, read-out: GI; outline: as §2
SK-MEL-5 = assay: Cytotoxicity against human SK-MEL-5 cells at 10^-4 M after 48 hrs by SRB assay; format: functional; conditions: SK-MEL-5, 48 h, read-out: GI; outline: as §2
SK-MEL-28 = assay: Cytotoxicity against human SK-MEL-28 cells at 10^-4 M after 48 hrs by SRB assay; format: functional; conditions: SK-MEL-28, 48 h, read-out: GI; outline: as §2
M14 = assay: Cytotoxicity against human M14 cells at 10^-4 M after 48 hrs by SRB assay; format: functional; conditions: M14, 48 h, read-out: GI; outline: as §1
MCF7 [8] = assay: Cytotoxicity against human MCF7 cells assessed as cell growth at 10^-4 M after 48 hrs by alamar blue assay relative to untreated control; format: functional; conditions: MCF7, 48 h, read-out: Activity
Outline: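 Three-cell-line prescreen. Each line was inoculated and preincubated on a microtiter plate, then the agent was added at a single concentration (10^-4 or 10^-5 M) and incubated 48 h. Endpoint was measured with alamar blue, and growth is reported as a percentage of untreated control cells.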

Malme-3M = assay: Cytotoxicity against human MALME-3M cells at 10^-4 M after 48 hrs by SRB assay; format: functional; conditions: read-out: GI; outline: as §1

SMILES	Ki (Dihydrofolate reductase) [µM]	inhibition of growth at 100 µM (LOX IMVI) [%]	inhibition of growth at 100 µM (SNB-75) [%]	inhibition of growth at 100 µM (SNB-19) [%]	inhibition of growth at 100 µM (SF-268 [1]) [%]	inhibition of growth at 100 µM (HCT-116) [%]	inhibition of growth at 100 µM (NCI-H522) [%]	inhibition of growth at 100 µM (COLO 205) [%]	inhibition of growth at 100 µM (NCI-H23) [%]	inhibition of growth at 100 µM (NCI-H226) [%]	inhibition of growth at 100 µM [2] [%]	inhibition of growth at 100 µM (A549) [%]	inhibition of growth at 100 µM (K562) [%]	inhibition of growth at 100 µM (CCRF-CEM) [%]	growth at 100 µM (SF-268 [3]) [%]	inhibition of growth at 100 µM (T47D) [%]	inhibition of growth at 100 µM [4] [%]	inhibition of growth at 100 µM (NCI/ADR-RES) [%]	inhibition of growth at 100 µM (MCF7 [5]) [%]	inhibition of growth at 100 µM (DU-145) [%]	further results
C#CCN(Cc1nc2cc(C(F)(F)F)ccc2nc1-c1ccccc1)c1ccc(F)c(F)c1	8	77	< 40	52	91	77	85	75	52	51	123	107	78	98	95	61	70	67	94	78	inhibition of growth at 100 µM (HCC 2998): 102%; inhibition of growth at 100 µM (HOP-62): < 40%; inhibition of growth at 100 µM [6]: 73%; inhibition of growth at 100 µM (SN12C): 75%; inhibition of growth at 100 µM (A498): 78%; inhibition of growth at 100 µM [7]: < 40%; inhibition of growth at 100 µM (UACC-62): 73%; inhibition of growth at 100 µM (SK-MEL-5): 144%; inhibition of growth at 100 µM (SK-MEL-28): < 40%; inhibition of growth at 100 µM (M14): 41%; growth at 100 µM (MCF7 [8]): 40%
C#CCN(Cc1nc2cc(C(F)(F)F)ccc2nc1-c1ccccc1)c1ccc(F)cc1	8	101	54	84	82	94	93	126	31	71	120	123	89	94	90	90	94	108	89	82	inhibition of growth at 100 µM (Malme-3M): 129%; inhibition of growth at 100 µM [6]: 83%; inhibition of growth at 100 µM (SN12C): 102%; inhibition of growth at 100 µM (A498): 104%; inhibition of growth at 100 µM [7]: 87%; inhibition of growth at 100 µM (UACC-62): 96%; inhibition of growth at 100 µM (SK-MEL-5): 180%; inhibition of growth at 100 µM (SK-MEL-28): 71%; inhibition of growth at 100 µM (M14): 71%; growth at 100 µM (MCF7 [8]): 41%
